Measurements collected from several papers.
Compare with care: the assays were run in different laboratories.
Target: Calcium/calmodulin-dependent protein kinase type IV (CAMK4, Homo sapiens, UniProt Q16566)
Residues used in one study (Q16566 1-473): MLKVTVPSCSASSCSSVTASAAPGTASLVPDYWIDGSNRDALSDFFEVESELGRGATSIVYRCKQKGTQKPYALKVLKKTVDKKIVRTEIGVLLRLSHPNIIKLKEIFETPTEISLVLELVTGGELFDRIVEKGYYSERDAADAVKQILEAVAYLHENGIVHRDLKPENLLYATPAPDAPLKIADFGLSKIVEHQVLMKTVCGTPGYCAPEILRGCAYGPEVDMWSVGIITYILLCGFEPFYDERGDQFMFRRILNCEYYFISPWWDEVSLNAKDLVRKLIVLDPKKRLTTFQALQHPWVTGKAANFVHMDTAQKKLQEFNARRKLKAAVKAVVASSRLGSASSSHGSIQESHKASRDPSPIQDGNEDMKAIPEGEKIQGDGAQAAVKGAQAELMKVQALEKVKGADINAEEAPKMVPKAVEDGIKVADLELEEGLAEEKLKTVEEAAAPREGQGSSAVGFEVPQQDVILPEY

| SMILES | read-out | mode | technique | tested at | measurement | value |
| --- | --- | --- | --- | --- | --- | --- |
| Cc1sc(C(=O)NC2COC2)cc1-n1cc(NC(=O)Nc2c(F)cccc2Cl)cn1 | enzyme activity | inhibitor |  | 10 µM | remaining activity | 98.5% |
| Cn1c2c(c3ccc(Cl)c(Cl)c31)C(C#N)C1(CCNCC1)NC2=O (racemic) | thermal stability |  | DSF | 10 µM | ΔTm | -0.1 °C |
| CCN(CC)CCNC(=O)c1c(C)[nH]c(/C=C2\C(=O)Nc3ccc(F)cc32)c1C | enzyme activity | inhibitor |  | 10 µM | inhibition | 87% |
| Cc1c[nH]c2nccc(Oc3c(F)cc(Nc4cc(Cl)nc(N)n4)cc3F)c12 | cell-free assay |  | competition with immobilised ligand | 0.1 µM | remaining binding | 100% |
| N#CCCc1ccc2c(c1)-c1[nH]c3ccc([N+](=O)[O-])cc3c1CC(=O)N2 | cell-free assay |  |  | 0.5 µM | remaining signal | 98.4% |
| CC(C)(O)[C@H]1CC[C@H](Nc2ccc3ncc(-c4cccc(C(F)(F)F)c4)n3n2)CC1 | enzyme activity | inhibitor |  | 1 µM | remaining activity | 107% |
| COc1cc2ncnc(Nc3ccc(Oc4ccccc4)cc3C)c2cc1OC | enzyme activity | inhibitor |  | 1 µM | inhibition | -20% |
| Cn1c2c(c3ccc(Cl)c(Cl)c31)C(C#N)C1(CCCCC1)NC2=O (racemic) | thermal stability |  | DSF | 10 µM | ΔTm | 0.7 °C |
| CN([C@@H]1CCc2c(CC(=O)O)c3ccccc3n2C1)S(=O)(=O)c1ccc(F)cc1 | cell-free assay |  | competition with immobilised ligand | 1 µM | remaining binding | 85% |
| Cc1cc(NC(=O)c2cccc3cc(-c4cccc5[nH]nc(N)c45)ccc23)ccc1F | enzyme activity | inhibitor |  | 0.1 µM | activity vs control | 104% |
| O=C(NCCCC1CCCCC1)c1ccc(CNC(=O)c2cnn(-c3ccccc3)c2C(F)(F)F)cc1 | cell-free assay |  | competition with immobilised ligand | 0.1 µM | remaining binding | 100% |
| COc1cc2c(Nc3ccc(Br)cc3F)ncnc2cc1OCC1CCN(C)CC1 | cell-free assay |  |  | 0.5 µM | remaining signal | 101% |
| Cn1nc(C(=O)NCc2ccc(C(=O)O)cc2)cc1-c1ccc2[nH]ccc2c1 | cell-free assay |  | competition with immobilised ligand | 0.1 µM | remaining binding | 92% |
| Cn1c2c(Cl)c(Cl)ccc2c2cn[nH]c(=O)c21 | thermal stability |  | DSF | 10 µM | ΔTm | 0.1 °C |
| O=C(N[C@H]1CCCCC/C=C\C2C[C@@]2(C(=O)O)NC(=O)[C@@H]2C[C@@H](Oc3ccncc3)CN2C1=O)OC1CCCC1 (stereo partly drawn) | binding |  | competition with immobilised ligand | 1 µM | remaining binding | 90% |
| CN(C)C1CCN(CC#Cc2nn(C3CCCC3)c3nc(NCc4ccccc4)ncc23)C1 (stereo not drawn) | enzyme activity | inhibitor | FRET | 0.1 µM | inhibition | 4% |
| Cc1ccc(C(=O)Nc2ccc(CN3CCN(C)CC3)c(C(F)(F)F)c2)cc1C#Cc1cnc2cccnn12 | enzyme activity | inhibitor |  | 23.5 nM | remaining activity | 100% |
| Cc1nccc(COC(=O)N2C[C@@H]3[C@@H](CNC(=O)c4ccc5[nH]nnc5c4)[C@@H]3C2)n1 | cell-free assay |  | competition with immobilised ligand | 1 µM | remaining binding | 95% |
